Assay outcomes: PubChem, several laboratories
The sample as a whole holds a higher share of hits than the screen did.
XBP1 UPR activ – adaptive UPR (XBP1) activation; AID 463104; CHO-XBP1 luciferase reporter, IRE1-XBP1 UPR activation, luminescence; percent of tunicamycin response, DMSO as zero; activation, % at 20 µM; 330,000 compounds, 0.33% hits;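 active = versus positive control, 20 µM dose yields 30% or more activation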;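 note: 100% = tunicamycin at 10 µg/mL and 0% = DMSO only wells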
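incubation = overnight seeding at 37 °C, 6 h compound treatment at 37 °C | assay system = CHO-XBP1 cells stably carrying IRE1-XBP1-driven luciferase reporter | input = 1000 cells per well | detection = luciferase luminescence | dosing = single point, 20 µM final compound, 1% DMSO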
UPR CHOP act – activators of apoptotic arm of unfolded protein response (CHOP) | CHO-CHOP luciferase reporter, UPR activation, luminescence; percent of tunicamycin response over DMSO baseline | activation, % at 10 µM | 330,000 compounds, 0.34% hits | AID 449763;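 active = at 10 µM dose, activation of 40% or more, normalized to positive control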;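 note: 100% = tunicamycin at 10 µg/mL and 0% = DMSO alone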
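System: CHO CHOP reporter cells. Amount: 500 cells per well. Buffer or medium: F12 medium, 10% FBS. Compound dosing: one dose, 10 µM in 0.5% DMSO. Incubation: 6 h compound exposure at 37 °C after overnight seeding. Technique: Steady-Glo luciferase luminescence. Benchmarks: tunicamycin and DMSO controls.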
T cruzi inh – blocks replication of Trypanosoma cruzi; inhibition, % (no concentration beside the values); T. cruzi beta-gal in NIH3T3, luminescence, 90 h; 300,000 compounds, 1.4% hits;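 active = mean inhibition across valid replicates above about 55%, limit read from the data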;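 note: signal also drops with host cell toxicity which is not excluded here; 0% = plate median of DMSO wells and 100% = zero luminescence signal; higher percent means less beta-gal luminescence so fewer parasites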
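Test system: β-gal T. cruzi (Tulahuen C4) inside NIH/3T3 cells / Quantity: 5,000 cells/well / Measured by: luminescence from GalScreen with 0.05% NP40, read after 60 min / Medium: DMEM plus 2% FBS / Measure: parasite load inhibition, % / Reagent: Tulahuen C4 trypomastigotes, 5000/well / Schedule: co-culture of at least 90 h after 3 h attachment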
Dynein cargo inh – dynein cargo transport inhibition; AID 1381; 3617.4 mouse cells, GR-EGFP nuclear translocation imaging; test concentration mostly 20 µM; stimulated with dexamethasone, 1 µM; stronger effect = lower value; 220,000 compounds, 0.47% hits; z-score, hits read low;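 active = plate z-score of nuclear minus cytoplasmic receptor signal below a set negative limit, without overly bright fluorescence or cell loss, cut at about -3.5 in these data, passing the limit was not always enough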;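 note: z-score of nuclear minus cytoplasmic ring GR-EGFP intensity difference per well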
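Buffer or medium: Induction medium lacking tetracycline, stripped serum | Also added: Dexamethasone agonist, 1.0 µM final, for 30 min | Timing: 48 h induction, 1 h compound, 30 min dex at 37 °C | Detection: Formaldehyde fixation, Hoechst nuclear stain, 10x automated fluorescence imaging | Measure: Nuclear versus cytoplasmic GR-EGFP signal, averaged per well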
L major viab – reduces viability of Leishmania major promastigotes; resazurin fluorescence viability; inhibition, % at 10 µM; 200,000 compounds, 9% hits; in the data active = inhibition above about 50%;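 note: promastigotes grown with compound for 44 hours at 28 °C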
CHOP inhibitor – inhibitors of CHOP induction in ER stress response. 220,000 compounds, 3.8% hits. inhibition, % at 10 µM. CHO-K1 CHOP-promoter luciferase, tunicamycin-induced, 15-18 h;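 active = compounds that reduced the stress-induced luciferase reporter signal by more than about 70% of percent inhibition, limit read from the data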;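 note: 0% = tunicamycin plus vehicle and 100% = wells without tunicamycin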
CHOP inh conf – confirmation of CHOP induction inhibitors. shares compounds with CHOP inhibitor. CHO-CHOP promoter luciferase reporter, tunicamycin-induced, luminescence. inhibition, % at 10 µM. 2,100 compounds, 45% hits;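 active = mean of three repeat readings of reporter signal inhibition above a set limit, cut at about 70% in these data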;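 note: 0% = tunicamycin plus vehicle and 100% = wells lacking tunicamycin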
XBP1 UPR conf – confirmation of adaptive unfolded protein response (XBP1) activators | shares compounds with XBP1 UPR activ | CHO-XBP1 IRE1-XBP1 luciferase reporter, luminescence | activation, % at 20 µM | 1,000 compounds, 63% hits;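 active = reporter signal at least 30% of the positive control's activation in two or more of four replicate wells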;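 note: plate controls were DMSO negative control for no effect and tunicamycin 10 µg/mL positive control for full effect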
* = called active by the depositor.

Screening C=CCN(c1ccccc1)S(=O)(=O)c1cccc(C(=O)Nc2ccc(N3CCOCC3)cc2)c1 returned XBP1 UPR activ -3 and UPR CHOP act 1.
`CCCn1c(SCc2nc3sc(C)c(C)c3c(=O)[nH]2)nc2ccccc2c1=O` gave XBP1 UPR activ 78*, UPR CHOP act -2, T cruzi inh -2, Dynein cargo inh -0.75, L major viab 15, CHOP inhibitor 106*, CHOP inh conf 24 and XBP1 UPR conf 180*.
Screening NC(=O)CC(NC(=O)Cc1cccc2ccccc12)c1ccc(NCCOc2ccccc2)c([N+](=O)[O-])c1 (stereo unspecified) returned XBP1 UPR activ 48*, UPR CHOP act 2, T cruzi inh 8, Dynein cargo inh 0.87, CHOP inhibitor 101*, CHOP inh conf 112* and XBP1 UPR conf 39*.
Screening C=CC[C@H](CC(=O)N(CCO)Cc1ccccc1)C(=O)N[C@H](COC(=O)[C@@H](CC=C)CC(=O)OC(C)(C)C)Cc1c[nH]c2ccccc12 returned XBP1 UPR activ -4 and UPR CHOP act 7.
Screening COc1ccccc1Nc1nnc(SCC(=O)NC(=O)Nc2ccc3c(c2)OCCO3)s1 returned XBP1 UPR activ 52*, UPR CHOP act -1, T cruzi inh -16, Dynein cargo inh -0.76, L major viab 56*, CHOP inhibitor 104*, CHOP inh conf 18 and XBP1 UPR conf 49*.
COc1cc(N)c(Cl)cc1C(=O)OCC(=O)NCC1CCCCC1 was read as XBP1 UPR activ 2 and UPR CHOP act 1.
CCn1c(CCC(=O)Nc2cc(F)ccc2C)nc2cc(S(=O)(=O)N(C)C)ccc21 was read as XBP1 UPR activ 0, UPR CHOP act -1, T cruzi inh 11, Dynein cargo inh 1.2, L major viab 3 and CHOP inhibitor 1.
Cc1nn(CCCC(=O)Nc2sc3c(c2C#N)CCC3)c(C)c1[N+](=O)[O-] was read as XBP1 UPR activ -3, UPR CHOP act -1, T cruzi inh 5, Dynein cargo inh 0.007, L major viab 26 and CHOP inhibitor 8.
Screening COc1ccc(-c2nn(-c3ccccc3)cc2/C=N/N2C(=O)CSC2=S)cc1 returned XBP1 UPR activ 39*, UPR CHOP act 22, T cruzi inh -19, Dynein cargo inh -0.65, L major viab 25, CHOP inhibitor 112*, CHOP inh conf 77* and XBP1 UPR conf 27*.
`COC(=O)CN1C(=S)N(c2ccc(F)cc2)C(=O)C1CC(=O)Nc1ccccc1` (stereo unspecified) gave XBP1 UPR activ -3, UPR CHOP act 1, T cruzi inh -12, Dynein cargo inh 0.61, L major viab -11 and CHOP inhibitor 6.
For CC1CC(C)CN(CCCNC(=O)C2CCCN(S(=O)(=O)N3CC(C)CC(C)C3)C2)C1 (stereo unspecified) the results were XBP1 UPR activ 0, UPR CHOP act 1 and T cruzi inh 33.
`CCOCCCNC(=S)Nc1ccc2nc(N3CCOCC3)cc(C)c2c1` gave XBP1 UPR activ -1, UPR CHOP act 0 and T cruzi inh 9.
CC(C)CCn1c(=O)c(C(=O)N/N=C/c2cccc(F)c2)c(O)c2ccccc21 was read as XBP1 UPR activ 37*, UPR CHOP act 6, T cruzi inh 9, Dynein cargo inh -0.95, L major viab 9, CHOP inhibitor 106*, CHOP inh conf 90* and XBP1 UPR conf 4.
`CCNC(=O)c1c(NC(=O)c2cc(-c3cc(C)ccc3O)n[nH]2)sc2c1CCCC2` gave XBP1 UPR activ 42*, UPR CHOP act 8, T cruzi inh 46, Dynein cargo inh 0.87, L major viab 4, CHOP inhibitor 101*, CHOP inh conf 106* and XBP1 UPR conf 75*.
For COc1ccc(S(=O)(=O)N2CCc3ccccc32)cc1C(=O)O the results were XBP1 UPR activ -2, UPR CHOP act -1 and T cruzi inh -15.
`CCOc1cc(/C=N\NC(=O)Cc2ccccc2)ccc1OCC(=O)Nc1ccc(C)c(C)c1` gave XBP1 UPR activ 26, UPR CHOP act 32, Dynein cargo inh -0.19, L major viab -1, CHOP inhibitor 97* and CHOP inh conf 127*.
Screening CC(C)Cn1c(=O)c2ccccc2n2c(SCC(=O)N3c4ccccc4CC3C)nnc12 (stereo unspecified) returned XBP1 UPR activ -3, UPR CHOP act 3, T cruzi inh 3, Dynein cargo inh 0.47, L major viab 72*, CHOP inhibitor 98* and CHOP inh conf 85*.
CN1CCN(C(=O)/C(=C/c2ccccc2)c2ccccc2)CC1 was read as XBP1 UPR activ 0, UPR CHOP act 0, T cruzi inh -5, Dynein cargo inh -0.46, L major viab 0 and CHOP inhibitor 2.
For Cc1ccc(-c2nn(CC(=O)NCc3cc(-c4nn(C)c(=O)c5ccccc45)ccc3C)c(=O)c3ccccc23)cc1 the results were XBP1 UPR activ 81*, UPR CHOP act 12, T cruzi inh -10, Dynein cargo inh -0.39, L major viab 2, CHOP inhibitor 106*, CHOP inh conf 93* and XBP1 UPR conf 61*.
For Cc1ccc(N=Cc2c(O)n(-c3ccc4c(c3)OCO4)c(=O)c3ccccc23)cc1 the results were XBP1 UPR activ 35*, UPR CHOP act 8, T cruzi inh -7, Dynein cargo inh 0.48, L major viab 3, CHOP inhibitor 102*, CHOP inh conf -145 and XBP1 UPR conf 27*.
Screening COc1cc(NC(=O)c2ccco2)c(C(=O)OCC(=O)c2c[nH]c3ccccc23)cc1OC returned XBP1 UPR activ 131*, UPR CHOP act 0, T cruzi inh 6, Dynein cargo inh 0.36, L major viab 55*, CHOP inhibitor 107*, CHOP inh conf 42 and XBP1 UPR conf 152*.
For Nc1nc(SCc2ccc(Cl)cc2Cl)nc2nc3c(cc12)CCCC3 the results were XBP1 UPR activ 59*, UPR CHOP act 3, T cruzi inh 26, Dynein cargo inh 1.2, L major viab 10, CHOP inhibitor 103*, CHOP inh conf -38 and XBP1 UPR conf 133*.
Screening CCCOC(=O)c1cccc(Nc2nc(-c3cccnc3)nc3ccccc23)c1 returned XBP1 UPR activ 32*, UPR CHOP act 5, T cruzi inh 65*, Dynein cargo inh -0.26, L major viab 56*, CHOP inhibitor 96*, CHOP inh conf 56 and XBP1 UPR conf 58*.
